Read-outs that look alike come from different tables or passages of the source.
Legend:
[1] = assay type: in vivo, healthy adult subjects (human)
Method in brief: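 Open-label, fixed-sequence, three periods, ≥10-day washouts, overnight-fasted. Single oral inhibitor FDC (50 mg/100 mg) given alone, after H2-antagonist 20 mg orally ~10 h and 2 h before, or ~2 h after PPI 40 mg on day 5 of 5 daily doses. Plasma sampled predose to 96 h; LC-MS/MS. Noncompartmental; t½ = ln2/λz; GMRs via mixed-effects model on log values.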

[2] = ref previous studies; cited from earlier work
[3] = cited from earlier work

SMILES | tmax, median ([1]; EBR in plasma, EBR/GZR FDC + FAM 20 mg given 10 h and 2 h before) [h] | C24 GMR ([1]; EBR, EBR/GZR FDC + FAM / EBR/GZR FDC) | C24 GMR ([1]; EBR, EBR/GZR FDC + PAN / EBR/GZR FDC) | Tmax ([1]; human, plasma, po, 100 mg) [h] | half-life ([1]; human, plasma, po, 100 mg) [h] | apparent terminal half-life (t½) [2] [h] | time to maximum drug concentration (tmax) [2] [h] | C24 GMR ([1]; GZR, EBR/GZR FDC + FAM / EBR/GZR FDC) | C24 GMR ([1]; GZR, EBR/GZR FDC + PAN / EBR/GZR FDC) | solubility versus stomach pH [3]
COC(=O)N[C@H](C(=O)N1CCC[C@H]1c1nc(-c2ccc3c(c2)O[C@@H](c2ccccc2)n2c-3cc3cc(-c4c[nH]c([C@@H]5CCCN5C(=O)[C@@H](NC(=O)OC)C(C)C)n4)ccc32)c[nH]1)C(C)C [EBR, elbasvir] | 3.50 | 1.03 | 1.03 | 3.5 | 19.3 | ~20 | 2 to 4 |  |  | 
C=C[C@@H]1C[C@]1(NC(=O)[C@@H]1C[C@@H]2CN1C(=O)[C@H](C(C)(C)C)NC(=O)O[C@@H]1C[C@H]1CCCCCc1nc3ccc(OC)cc3nc1O2)C(=O)NS(=O)(=O)C1CC1 [GZR, grazoprevir] |  |  |  |  | 33.8 | ~20 | 2 to 4 | 1.12 | 1.17 | 
COC(=O)N[C@H](C(=O)N1CC2(CC2)C[C@H]1c1ncc(-c2ccc3c(c2)C(F)(F)c2cc(-c4ccc5nc([C@@H]6[C@H]7CC[C@H](C7)N6C(=O)[C@@H](NC(=O)OC)C(C)C)[nH]c5c4)ccc2-3)[nH]1)C(C)C [ledipasvir] |  |  |  |  |  |  |  |  |  | decrease as stomach pH increases
COC[C@H]1C[C@@H](c2ncc(-c3ccc4c(c3)COc3cc5c(ccc6nc([C@@H]7CC[C@H](C)N7C(=O)[C@@H](NC(=O)OC)C(C)C)[nH]c65)cc3-4)[nH]2)N(C(=O)[C@H](NC(=O)OC)c2ccccc2)C1 [velpatasvir] |  |  |  |  |  |  |  |  |  | decrease as stomach pH increases

From PMC5593162 (Clinical and Translational Science, 2017)
